From ChEMBL document CHEMBL1140727, “Structural diversity and plasticity associated with nucleotides targeting orotidine monophosphate decarboxylase” (J Med Chem, 2008)
Activity calls are given as the source filed them. No cut-off for these calls is given here.

Experiments:
[1] = target: T1, Orotidine 5'-phosphate decarboxylase (Saccharomyces cerevisiae S288c, UniProt P03962); test: Inhibition of yeast ODCase
T1 sequence (P03962 whole entry): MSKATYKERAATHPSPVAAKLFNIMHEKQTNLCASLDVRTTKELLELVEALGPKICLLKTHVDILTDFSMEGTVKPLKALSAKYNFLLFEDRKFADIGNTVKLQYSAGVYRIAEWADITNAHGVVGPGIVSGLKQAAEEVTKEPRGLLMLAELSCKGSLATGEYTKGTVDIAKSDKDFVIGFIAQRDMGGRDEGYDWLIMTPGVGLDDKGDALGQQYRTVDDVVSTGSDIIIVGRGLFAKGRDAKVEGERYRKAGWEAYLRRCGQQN

[2] = Inhibition of human ODCase
[3] = Inhibition of Methanobacterium thermoautotrophicum ODCase; design: species or system Methanothermobacter thermautotrophicus
[4] = Inhibition of Plasmodium falciparum ODCase
Plasmodium falciparum [5] = test: Inhibition of Plasmodium falciparum ODCase upto 10 or 20 mM
Outline: (§1)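 Run by ITC at 37 °C. ODCase stock (60 µM in 50 mM Tris pH 7.5, 20 mM DTT, 40 mM NaCl) was held overnight at room temperature. Final mixture: 60 nM enzyme in degassed 50 mM Tris pH 7.4, 1 mM DTT, with nucleotide varied 0–20 mM. Started by a single 3.4 µL injection of 5 mM OMP. Competitive analysis by rate-equation fit and double-reciprocal plots.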

Homo sapiens [6] = species: Homo sapiens; test: Activity of human ODCase
Outline: (§2)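 Enzyme was a truncated C-terminal portion of human UMP synthase, expressed in E. coli BL-21 with the His6 tag removed by thrombin. Stock (60 µM) was incubated overnight at 4 °C. Enzyme plus nucleotide ([…]) in 50 mM Tris pH 7.5, 1 mM DTT was followed by ITC at 37 °C. Started by a 5.7 µL injection of 5 mM OMP (20 µM final). Competitive Ki fit.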

Plasmodium falciparum [7] = test: Activity of Plasmodium falciparum ODCase; outline: as §1
[8] = test system: Methanothermobacter thermautotrophicus; test: Activity of Methanobacterium thermoautotrophcium ODCase
Outline: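 Isothermal titration calorimetry at 55 °C. Enzyme stock (20 µM in 50 mM Tris pH 7.5, 20 mM DTT, 40 mM NaCl) was stabilized overnight at room temperature. Assay: 20 nM ODCase in 50 mM Tris pH 7.5, 1 mM DTT, with fixed nucleotide levels (0–20 mM). Started by a single injection of 5 mM OMP (40 µM final). Competitive Ki from rate fitting, checked by double-reciprocal plots.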

Homo sapiens [9] = species: Homo sapiens; test: Inhibition of human ODCase upto 10 or 20 mM; outline: as §2

SMILES | Ki [2] | Ki [3] | Ki [4] | Activity (Plasmodium falciparum [5]) | other results
O=c1[nH]c(=O)c2ncn([C@@H]3O[C@H](COP(=O)(O)O)[C@@H](O)[C@H]3O)c2[nH]1 | 0.0007 mM | 0.13 mM | 0.043 mM |  | Ki [1]: 400 nM
O=c1ccn([C@@H]2O[C@H](COP(=O)(O)O)[C@@H](O)[C@H]2O)c(=O)[nH]1 | 0.22 mM | 0.33 mM | 0.21 mM |  | 
Nc1ccn([C@@H]2O[C@H](COP(=O)(O)O)[C@@H](O)[C@H]2O)c(=O)n1 | 1.4 mM | 1.2 mM |  | inactive | 
Nc1ncnc2c1ncn2[C@@H]1O[C@H](COP(=O)(O)O)[C@@H](O)[C@H]1O | 4.3 mM | 3.5 mM |  | inactive | 
O=C(O)c1cc(=O)[nH]c(=O)n1[C@@H]1O[C@H](COP(=O)(O)O)[C@@H](O)[C@H]1O |  |  |  |  | Km (Homo sapiens [6]): 1.7 µM; kcat (Homo sapiens [6]): 8.1 s⁻¹; Km (Plasmodium falciparum [7]): 1.3 µM; kcat (Plasmodium falciparum [7]): 6.7 s⁻¹; Km [8]: 4.8 µM; kcat [8]: 20.7 s⁻¹
Nc1ncnc2c1ncn2[C@H]1C[C@H](O)[C@@H](COP(=O)(O)O)O1 | 7.4 mM | > 10 mM |  | inactive | 
Nc1nc2c(ncn2[C@@H]2O[C@H](COP(=O)(O)O)[C@@H](O)[C@H]2O)c(=O)[nH]1 |  | 4.2 mM | 2.1 mM |  | Activity (Homo sapiens [9]): inactive
Cc1cn([C@H]2C[C@H](O)[C@@H](COP(=O)(O)O)O2)c(=O)[nH]c1=O | 8.7 mM | 3.3 mM | 10 mM |  | 
